Data published in ChEMBL document CHEMBL1129331, “Synthesis and physicochemical, biological, and pharmacological properties of new bile acids amidated with cyclic amino acids” (J Med Chem, 1996).
In brackets after ≈: the same amount, converted by molar mass.

Legend:
[1] = system: Rattus norvegicus; assay: Alkaline phosphatase in Bile Fistula rats after iv coinfusion of TCDCA and compound.; format: ADME, organism-based; conditions: in vivo
How it was run: (§1)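 Bile fistula Sprague-Dawley rats (200-250 g). TCDCA and test bile acid given as sodium salts, coinfused via jugular vein, each at 8 μmol/min/kg for 1 h. Bile collected at 30-min intervals for 3 h. Calcium, ALP and LDH in bile measured enzymatically; bile acid composition by HPLC (65% methanol, 15 mM ammonium acetate, pH 5.4). Mean ± SD.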

[2] = system: Rattus norvegicus; assay: Secretion of Bile acids in Bile Fistula rats after the iv administration of compound, expressed as the maximum secretion rate i; format: ADME, organism-based; conditions: in vivo
How it was run: (§2)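 Male Sprague-Dawley rats (300-330 g), urethane-anesthetized, bile duct cannulated. After 1 h baseline, sodium salt infused via femoral vein at 10 μmol/min/kg for 1 h; bile collected at 15-min intervals for 3 h. Flow measured gravimetrically; bile acids, cholesterol and phospholipid measured enzymatically. Smax and Tmax read from secretion-time plots; Rs is the rate at hour 3. Mean ± SD, n=6.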

[3] = system: Rattus norvegicus; assay: Secretion of Bile in Bile Fistula rats after the iv administration of compound, expressed as the residual secretion rate i; format: ADME, organism-based; conditions: in vivo; how it was run: as §2
[4] = Acidity constant was determined; format: ADME
[5] = The compound was incubated with human stools and tested for determining the stability towards C-24 Deamination; format: ADME, organism-based; conditions: in the assay text read “7-dehydroxylation” for “C-24 Deamination”
How it was run: (§3)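 Homogenized fresh human stool (500 mg) in 5 mL chopped meat-glucose medium; bile acid added at 0.05 mM final; 37 °C. Sampled at 0–72 h and stopped with 30% KOH. Bile acids recovered by C-18 solid-phase extraction, then analyzed by TLC and by HPLC with 75% methanol/15 mM ammonium acetate, pH 5.4.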

[6] = system: Rattus norvegicus; assay: Secretion of phospholipid in Bile Fistula rats after the iv administration of compound, expressed as the residual secretion rate i; format: ADME, organism-based; conditions: in vivo; how it was run: as §2
[7] = system: Rattus norvegicus; assay: Bile flow in Bile Fistula rats after iv coinfusion of TCDCA and compound.; format: ADME, organism-based; conditions: in vivo; how it was run: as §1
[8] = system: Rattus norvegicus; assay: Secretion of cholesterol in Bile Fistula rats after the iv administration of compound, expressed as the residual secretion rate; format: ADME, organism-based; conditions: in vivo; how it was run: as §2
[9] = system: Rattus norvegicus; assay: Lactate dehydrogenase in Bile Fistula rats after iv coinfusion of TCDCA and compound.; format: ADME, organism-based; conditions: in vivo; how it was run: as §1
[10] = Critical Micellar concentration was determined; format: ADME
How it was run: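 Measured in water from surface tension, using the maximum bubble-pressure method.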

[11] = system: Rattus norvegicus; assay: Maximum biliary secretion rate of bile acids after iv coinfusion in Bile fistula rats.; format: ADME, organism-based; conditions: in vivo; how it was run: as §1
[12] = system: Rattus norvegicus; assay: Secretion of Bile in Bile Fistula rats after the iv administration of compound, expressed as the maximum secretion rate; format: ADME, organism-based; conditions: in vivo; how it was run: as §2
[13] = system: Rattus norvegicus; assay: Secretion of cholesterol in Bile Fistula rats after the iv administration of compound, expressed as the maximum secretion rate i; format: ADME, organism-based; conditions: in vivo; how it was run: as §2
[14] = system: Rattus norvegicus; assay: Secretion of phospholipid in Bile Fistula rats after the iv administration of compound, expressed as the maximum secretion rate i; format: ADME, organism-based; conditions: in vivo; how it was run: as §2
[15] = Water solubility was determined; format: ADME; conditions: read-out: WS
How it was run: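 Protonated form; measured on saturated solutions at pH 1.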

[16] = system: Rattus norvegicus; assay: Calcium output in Bile Fistula rats after iv coinfusion of TCDCA and compound.; format: ADME, organism-based; conditions: in vivo; how it was run: as §1
[17] = system: Rattus norvegicus; assay: Secretion of Bile acids in Bile Fistula rats after the iv administration of compound, expressed as the residual secretion rate; format: ADME, organism-based; conditions: in vivo; how it was run: as §2
[18] = system: cholylglycine hydrolase; assay: The compound was incubated with cholylglycine hydrolase and tested for determining the stability towards C-24 Deamination; format: ADME; conditions: cholylglycine hydrolase
[19] = Relative lipophilicity was determined; format: physicochemical; conditions: C-18 reverse phase HPLC
How it was run: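 C-18 reverse-phase HPLC run isocratically at 0.9 mL/min. Mobile phase 65% (v/v) aqueous methanol with 2 mM ammonium acetate, pH 7, so that all bile acids are fully ionized.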

[20] = system: Rattus norvegicus; assay: Maximum biliary secretion rate of TCDCA after iv coinfusion in Bile fistula rats.; format: ADME, organism-based; conditions: in vivo; how it was run: as §1
[21] = Critical micellar pH was determined
How it was run: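 20 mL of 50 mM bile salt solution titrated with 0.1 M HCl. CMpH is taken as the pH at which precipitate of the protonated form is first seen by turbidity at 500 nm. Confirmed by back-titration with 0.1 M NaOH until the suspension clears.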

[22] = Partition coefficient (logP); format: physicochemical; conditions: octanol/water
How it was run: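 Octanol/water partition coefficient of the protonated species, calculated rather than measured.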

[23] = The compound was incubated with human stools and tested for determining the stability towards 7-dehydroxylation; format: ADME, organism-based; how it was run: as §3

[ALP]max [1] [IU/L] | Smax [2] [µM/min/kg] | Rs [3] [mL/h/kg] | pKa [4] | Rs [6] [µM/min/kg] | Smax [7] [mL/h/kg] | Rs [8] [nM/min/kg] | [LDH]max [9] [UI l-1] | CMC [10] [mM] | Smax [11] [µM/min/kg] | Smax [12] [mL/h/kg] | Smax [13] [nM/min/kg] | Smax [14] [µM/min/kg] | solubility [15] [µM] | Smax [16] | Rs [17] [µM/min/kg] | half-life [18] [h] | rK [19] | Smax [20] [µM/min/kg] | CMpH [21] | Compound | also measured
34 | 6 | 2.28 | 3.9 | 0.26 | 6 | 23 | 48 | 30 | 3.41 | 3.6 | 52 | 0.28 | 60 (≈ 30.3 µg/mL) | 0.39 µM/min/kg | 1.8 | > 72 | 0.85 | 5.07 | 6.6 | CC(CCC(=O)N1CCC[C@@H]1C(=O)O)C1CC[C@H]2[C@@H]3[C@H](O)[C@H](O)C4C[C@H](O)CC[C@]4(C)[C@H]3CC[C@]12C (some centres undefined) | half-life [5]: > 72 h; logP [22]: 3.71
32 | 6 | 3 | 3.9 | 0.11 | 5.16 | 31 | 16 | 15 | 3.22 | 5.4 | 55 | 0.28 | 113 (≈ 55.3 µg/mL) | 0.42 µmol/min/kg | 0.9 | > 72 | 1.25 | 5.43 | 6 | CC(CCC(=O)N1CCC[C@@H]1C(=O)O)C1CC[C@H]2[C@@H]3[C@@H](O)CC4C[C@H](O)CC[C@]4(C)[C@H]3CC[C@]12C (some centres undefined) | half-life [23]: > 72 h; logP [22]: 5.83
57 | 5.7 | 2.82 | 3.9 | 0.21 | 4.98 | 46 | 95 | 25 | 3.02 | 4.02 | 60 | 0.34 | 52 (≈ 25.5 µg/mL) | 0.42 µM/min/kg | 1.4 | > 72 | 0.94 | 3.88 | 6.6 | CC(CCC(=O)N1CCC[C@@H]1C(=O)O)C1CC[C@H]2[C@@H]3C[C@H](O)C4C[C@H](O)CC[C@]4(C)[C@H]3CC[C@]12C (some centres undefined) | half-life [5]: > 72 h; logP [22]: 4.41

More lines, now with the values behind:

Compound | [ALP]max [1] [IU/L] | Smax [2] [µM/min/kg] | Rs [3] [mL/h/kg] | pKa [4] | Rs [6] [µM/min/kg] | Smax [7] [mL/h/kg] | Rs [8] [nM/min/kg] | [LDH]max [9] [UI l-1] | CMC [10] [mM] | Smax [11] [µM/min/kg] | Smax [12] [mL/h/kg] | Smax [13] [nM/min/kg] | Smax [14] [µM/min/kg] | solubility [15] [µM] | Smax [16] | Rs [17] [µM/min/kg] | half-life [18] [h] | rK [19] | Smax [20] [µM/min/kg] | CMpH [21] | also measured
CC(CCC(=O)N1C[C@@H](O)C[C@@H]1C(=O)O)C1CC[C@H]2[C@@H]3[C@@H](O)CC4C[C@H](O)CC[C@]4(C)[C@H]3CC[C@]12C (some centres undefined) | 31 | 6.3 | 2.76 | 3.1 | 0.12 | 5.4 | 31 | 10 | 10 | 3.27 | 5.82 | 68 | 0.25 | 250 (≈ 126 µg/mL) | 0.37 µM/min/kg | 0.9 | > 72 | 0.6 | 4.98 | 4.7 | half-life [23]: > 72 h; logP [22]: 3.59
CC(CCC(=O)NCC(=O)O)C1CC[C@H]2[C@@H]3C[C@H](O)C4C[C@H](O)CCC4(C)[C@H]3CCC12C (some centres undefined) | – | – | – | – | – | – | – | – | – | – | – | – | – | – | – | – | 5 | – | – | – | –
